{
  "source": "paper PMC5766324",
  "about": "(Pain, 2015)",
  "key": {"[1]": {"molecular_target": "N-type voltage-gated calcium channel (CaV2.2) (rat (endogenous in spinal cord)) (UniProt Q02294)", "sequence (Q02294 whole entry)": "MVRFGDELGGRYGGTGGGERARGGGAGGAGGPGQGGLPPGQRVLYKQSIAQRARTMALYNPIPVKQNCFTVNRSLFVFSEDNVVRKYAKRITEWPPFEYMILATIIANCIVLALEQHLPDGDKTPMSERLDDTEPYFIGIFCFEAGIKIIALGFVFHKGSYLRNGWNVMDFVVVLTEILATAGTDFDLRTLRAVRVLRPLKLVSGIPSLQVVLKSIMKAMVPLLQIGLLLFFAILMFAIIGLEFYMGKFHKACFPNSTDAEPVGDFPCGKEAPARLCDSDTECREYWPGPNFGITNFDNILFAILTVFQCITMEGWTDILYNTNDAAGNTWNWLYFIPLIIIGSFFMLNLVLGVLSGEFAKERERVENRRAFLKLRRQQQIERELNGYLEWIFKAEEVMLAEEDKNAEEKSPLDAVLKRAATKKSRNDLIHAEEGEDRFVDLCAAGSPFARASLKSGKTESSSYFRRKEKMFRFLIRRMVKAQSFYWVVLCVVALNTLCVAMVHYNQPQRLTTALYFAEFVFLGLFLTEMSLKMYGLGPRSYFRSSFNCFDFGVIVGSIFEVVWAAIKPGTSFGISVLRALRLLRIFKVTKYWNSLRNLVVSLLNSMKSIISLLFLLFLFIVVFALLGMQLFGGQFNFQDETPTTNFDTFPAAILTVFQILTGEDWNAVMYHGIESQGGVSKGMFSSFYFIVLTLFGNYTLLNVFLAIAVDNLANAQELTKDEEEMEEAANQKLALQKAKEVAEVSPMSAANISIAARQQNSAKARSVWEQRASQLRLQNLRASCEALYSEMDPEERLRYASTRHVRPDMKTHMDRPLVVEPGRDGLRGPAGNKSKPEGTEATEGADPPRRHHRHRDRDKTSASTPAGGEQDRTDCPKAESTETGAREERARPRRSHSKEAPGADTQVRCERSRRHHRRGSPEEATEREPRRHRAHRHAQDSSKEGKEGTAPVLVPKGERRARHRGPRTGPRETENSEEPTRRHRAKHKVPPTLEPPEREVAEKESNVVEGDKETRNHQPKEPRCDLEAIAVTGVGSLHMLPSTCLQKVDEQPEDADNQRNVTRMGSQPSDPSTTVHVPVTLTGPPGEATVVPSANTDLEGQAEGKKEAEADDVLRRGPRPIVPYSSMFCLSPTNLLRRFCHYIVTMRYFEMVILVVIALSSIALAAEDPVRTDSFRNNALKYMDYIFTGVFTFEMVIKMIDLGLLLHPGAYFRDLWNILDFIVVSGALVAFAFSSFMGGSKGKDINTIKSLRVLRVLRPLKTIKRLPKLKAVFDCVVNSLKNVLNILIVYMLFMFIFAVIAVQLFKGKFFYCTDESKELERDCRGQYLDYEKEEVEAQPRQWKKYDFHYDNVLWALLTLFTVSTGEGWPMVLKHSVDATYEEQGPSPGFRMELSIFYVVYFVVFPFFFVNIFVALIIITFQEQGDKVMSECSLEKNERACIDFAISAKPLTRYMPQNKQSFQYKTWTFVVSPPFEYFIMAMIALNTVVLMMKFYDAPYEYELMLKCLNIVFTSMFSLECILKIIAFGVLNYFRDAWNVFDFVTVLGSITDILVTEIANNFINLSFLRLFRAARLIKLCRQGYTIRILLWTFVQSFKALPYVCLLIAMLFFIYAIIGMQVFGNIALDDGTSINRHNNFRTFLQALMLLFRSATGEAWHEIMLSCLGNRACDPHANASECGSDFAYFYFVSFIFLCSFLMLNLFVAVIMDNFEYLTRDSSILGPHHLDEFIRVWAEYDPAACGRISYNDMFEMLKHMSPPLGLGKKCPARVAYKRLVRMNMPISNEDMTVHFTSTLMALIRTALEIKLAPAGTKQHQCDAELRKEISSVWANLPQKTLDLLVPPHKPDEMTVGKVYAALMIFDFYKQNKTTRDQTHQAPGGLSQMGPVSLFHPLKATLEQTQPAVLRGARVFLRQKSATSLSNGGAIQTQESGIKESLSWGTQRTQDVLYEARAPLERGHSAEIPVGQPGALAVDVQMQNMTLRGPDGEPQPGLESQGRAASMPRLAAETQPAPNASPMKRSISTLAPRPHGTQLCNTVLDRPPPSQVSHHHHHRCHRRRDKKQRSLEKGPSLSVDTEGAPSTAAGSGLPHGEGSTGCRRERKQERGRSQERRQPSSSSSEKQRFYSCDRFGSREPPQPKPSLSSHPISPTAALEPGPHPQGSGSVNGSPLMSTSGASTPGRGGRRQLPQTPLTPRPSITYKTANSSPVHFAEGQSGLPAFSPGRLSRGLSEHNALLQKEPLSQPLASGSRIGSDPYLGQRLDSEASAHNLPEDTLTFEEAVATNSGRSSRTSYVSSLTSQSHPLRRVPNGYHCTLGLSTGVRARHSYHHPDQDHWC", "assay": "pull-down"}, "[2]": {"details": "cited from earlier work"}, "Rotarod performance test": {"assay": "Rotarod performance test", "type": "in vivo, rat", "details": "20 μg/5 μL i.t.; cutoff 180 seconds; n = 5 to 6"}, "[3]": {"system": "Ca2+ currents in sensory neurons", "details": "cited from earlier work"}, "CRMP2": {"molecular_target": "CRMP2 (Homo sapiens, UniProt Q16555)", "assay": "CRMP2 oligomerization, glutaraldehyde cross-linking and silver-stained SDS-PAGE", "type": "biochemical", "details": "20 μM peptide, 1 mM glutaraldehyde; n = 3", "method_in_brief": "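Bacterially expressed recombinant CRMP2, purified by affinity, anion-exchange and size-exclusion chromatography. About 4.6 μM CRMP2 was preincubated in 100 mM HEPES pH 7.3, 50 mM NaCl, with or without 20 μM peptide, for 15 min at room temperature. Glutaraldehyde (0.1, 1 or 10 mM) was added for 30 min. The reaction was stopped with loading dye and heat, and oligomers were resolved by SDS-PAGE with silver staining.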"}, "[4]": {"assay": "Paw incision model of postoperative pain", "type": "in vivo, rat", "method_in_brief": "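Male Sprague-Dawley rats received a plantar incision of the left hind paw under isoflurane. After 24 h of recovery, peptide or vehicle was given spinally. Thermal withdrawal latency (lift or lick; 30-s cutoff) and tactile withdrawal thresholds were measured every 15 min for the first hour, then every 30 min for 4 h.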"}, "[5]": {"assay": "Carrageenan-induced thermal hypersensitivity", "type": "in vivo, rat", "details": "20 μg/5 μL i.t., 3 hours after carrageenan; tat-CBD3 at 90, 120, 210, 240, 300 minutes; myr-tat-CBD3 at 15, 60, 90, 120, 180 minutes; n = 5–6"}, "[6]": {"system": "small-diameter DRG neurons", "assay": "Current clamp, excitability of small-diameter DRG neurons", "type": "cell-based, rat", "details": "step of depolarizing current; n = 4 to 6 cells; P < 0.001", "method_in_brief": "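Whole-cell current clamp of acutely dissociated small-diameter DRG neurons at ~23°C. Pipette solution (mM): 140 KCl, 10 NaCl, 1 MgCl2, 1 EGTA, 10 HEPES pH 7.2, 1 ATP-Mg. Cells were held at resting potential (−40 to −62 mV). A 1-s depolarizing current step was set to evoke 6–10 APs under control, and APs were counted before and after adding peptide to the bath. Signals were filtered at 5 kHz and […].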"}, "[7]": {"system": "Ca2+ currents in sensory neurons", "assay": "Whole-cell voltage clamp, Ca2+ currents in sensory neurons", "type": "cell-based, rat"}, "CaV2.2": {"system": "CaV2.2", "assay": "Immunocytochemistry, confocal colocalization of CaV2.2 and CRMP2 in DRG", "type": "cell-based, rat", "details": "20 μM peptide", "method_in_brief": "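DRG cultures were grown on poly-D-lysine coverslips in DMEM/F12 with 10% FBS, 5-FDU and uridine at 37°C, 5% CO2. Cells were exposed to vehicle or 20 μM peptide for 5 min, 20 min, 2 h or 48 h, then fixed (4% paraformaldehyde/4% sucrose, 20 min), permeabilized (0.1% Triton X-100) and blocked (3% BSA). Anti-CaV2.2 and anti-CRMP2 were applied overnight at 4°C. Confocal images were background-subtracted, and Pearson and Manders coefficients were computed from raw data.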"}, "[8]": {"system": "Na+ currents, catecholamine A differentiated cell line", "details": "chronic application, 20 μM overnight; n = 5 to 8 cells"}, "CRMP2 phosphorylation": {"system": "CRMP2 phosphorylation", "assay": "Western blot of phospho-CRMP2 in peptide-treated DRG", "type": "cell-based, rat", "details": "20 μM peptide, 2 hours, n = 3–6 wells"}, "[9]": {"details": "i.c.v. dosing; previous studies; cited from earlier work"}},
  "note": "Where a SMILES comes first, the peptide text is derived from it. The star is where a group is joined. Myristoyl = CCCCCCCCCCCCCC(=O)*",
  "data": [
    {"compound": "myr-tat-CBD3 (peptide)", "values": [
      {"measurement": "percent inhibition of CaV2.2-CRMP2 binding at 10 μM", "setting": "[1]", "result": "> 81", "unit": "%"}
    ]},
    {"compound": "ω-conotoxin MVIIA", "values": [
      {"measurement": "duration of reduced thermal hypersensitivity and mechanical allodynia", "setting": "[2]; in vivo", "result": "2 to 4", "unit": "h"},
      {"measurement": "time of maximal effect", "setting": "[2]; in vivo", "result": 2, "unit": "h"}
    ]},
    {"compound": "CC(C)C[C@H](NC(=O)CNC(=O)[C@H](CCCNC(=N)N)NC(=O)[C@@H]1CCCN1C(=O)[C@@H](NC(=O)CNC(=O)[C@H](CCCNC(=N)N)NC(=O)[C@H](CC(C)C)NC(=O)[C@H](CCC(=O)O)NC(=O)[C@H](C)NC(=O)[C@H](CC(C)C)NC(=O)[C@H](CCCNC(=N)N)NC(=O)[C@H](CO)NC(=O)[C@H](CCCNC(=N)N)NC(=O)[C@H](C)NC(=O)[C@H](CCCNC(=N)N)NC(=O)[C@H](CCCNC(=N)N)NC(=O)[C@H](CCCNC(=N)N)NC(=O)[C@H](CCC(N)=O)NC(=O)[C@H](CCCNC(=N)N)NC(=O)[C@H](CCCNC(=N)N)NC(=O)[C@H](CCCCN)NC(=O)[C@H](CCCCN)NC(=O)[C@H](CCCNC(=N)N)NC(=O)CNC(=O)[C@@H](N)Cc1ccc(O)cc1)C(C)C)C(=O)O", "note": "[tat-CBD3] (H-YGRKKRRQRRRARSRLAELRGVPRGL-OH)", "values": [
      {"measurement": "average time on rotarod over the course of 300 minutes", "setting": "Rotarod performance test", "result": "180 ± 0", "unit": "s"}
    ]},
    {"compound": "NCC1(CC(=O)O)CCCCC1", "note": "[gabapentin]", "values": [
      {"measurement": "peak effect, reversal of hypersensitivity", "setting": "[2]; intrathecal, von Frey on incised paw, 60 minutes after injection", "result": "~ 19%"},
      {"measurement": "block of CaV2.2 currents after acute treatments", "setting": "[3]", "result": "ineffective in blocking currents"}
    ]},
    {"compound": "CCCCCCCCCCCCCC(=O)NCC(=O)N[C@@H](Cc1ccc(O)cc1)C(=O)NCC(=O)N[C@@H](CCCNC(=N)N)C(=O)N[C@@H](CCCCN)C(=O)N[C@@H](CCCCN)C(=O)N[C@@H](CCCNC(=N)N)C(=O)N[C@@H](CCCNC(=N)N)C(=O)N[C@@H](CCC(N)=O)C(=O)N[C@@H](CCCNC(=N)N)C(=O)N[C@@H](CCCNC(=N)N)C(=O)N[C@@H](CCCNC(=N)N)C(=O)N[C@@H](C)C(=O)N[C@@H](CCCNC(=N)N)C(=O)N[C@@H](CO)C(=O)N[C@@H](CCCNC(=N)N)C(=O)N[C@@H](CC(C)C)C(=O)N[C@@H](C)C(=O)N[C@@H](CCC(=O)O)C(=O)N[C@@H](CC(C)C)C(=O)N[C@@H](CCCNC(=N)N)C(=O)NCC(=O)N[C@H](C(=O)N1CCC[C@H]1C(=O)N[C@@H](CCCNC(=N)N)C(=O)NCC(=O)N[C@@H](CC(C)C)C(=O)O)C(C)C", "note": "[myr-tat-CBD3] (Myristoyl-GYGRKKRRQRRRARSRLAELRGVPRGL-OH; C-terminus assumed)", "values": [
      {"measurement": "extent of CRMP2 dimer or tetramer", "setting": "CRMP2", "result": "does not alter"},
      {"measurement": "time for which maintenance of thermal and tactile hypersensitivity was blocked", "setting": "[4]; 20 μg/5 μL i.t., 24 hours after incision, n = 5", "result": "at least 4 hours"},
      {"measurement": "withdrawal threshold (tactile)", "setting": "[4]; at 5 hours after i.t. injection, 20 μg/5 μL", "result": "~ 11 g"},
      {"measurement": "duration of reversal of thermal hypersensitivity", "setting": "[4]; spinal administration after surgery", "result": "~ 4 hours"},
      {"measurement": "carrageenan-induced thermal hypersensitivity vs vehicle", "setting": "[5]", "result": "significantly attenuated"},
      {"measurement": "number of action potentials (APs)", "setting": "[6]", "result": "significantly decreased"},
      {"measurement": "effect on Ca2+ currents, acute application", "setting": "[7]; acute application (5–30 minutes), data not shown", "result": "unable to inhibit currents"},
      {"measurement": "inhibition of Ca2+ currents", "setting": "[7]; chronic application (~24 hours), 20 μM overnight, n = 14 to 16 cells", "result": "~ 40%"},
      {"measurement": "activation of Ca2+ currents", "setting": "[7]; chronic application, 20 μM, Boltzmann fits", "result": "no changes"},
      {"measurement": "Manders overlap coefficient (MOC), CaV2.2 with CRMP2", "setting": "CaV2.2", "result": 0.65},
      {"measurement": "Pearson correlation coefficient (PCC), CaV2.2 with CRMP2", "setting": "CaV2.2", "result": 0.60},
      {"measurement": "effect on Na+ currents", "setting": "[8]", "result": "did not affect"},
      {"measurement": "expression of phosphorylated CRMP2 at sites 522, 509/514, 555", "setting": "CRMP2 phosphorylation", "result": "no changes"}
    ]},
    {"compound": "CN1CC[C@]23c4c5ccc(O)c4O[C@H]2[C@@H](O)C=C[C@H]3[C@H]1C5", "note": "[morphine]", "values": [
      {"measurement": "conditioned place preference", "setting": "[9]", "result": "positive condition place preference"}
    ]}
  ]
}
